Results taken from ChEMBL document CHEMBL1136016, “Synthesis, biological activity, and molecular modeling investigation of new pyrazolo[4,3-e]-1,2,4-triazolo[1,5-c]pyrimidine derivatives as human A(3) adenosine receptor antagonists” (J Med Chem, 2002).

Assays:
Adenosine receptor A3 [1] = biological target: T1, Adenosine receptor A3 (Homo sapiens, UniProt P0DMS8); assay: Inhibition of IB-MECA agonist-mediated cAMP production in CHO cell membranes expressing human Adenosine A3 receptor; range […]; format: functional, cell-based
T1 sequence (P0DMS8 whole entry): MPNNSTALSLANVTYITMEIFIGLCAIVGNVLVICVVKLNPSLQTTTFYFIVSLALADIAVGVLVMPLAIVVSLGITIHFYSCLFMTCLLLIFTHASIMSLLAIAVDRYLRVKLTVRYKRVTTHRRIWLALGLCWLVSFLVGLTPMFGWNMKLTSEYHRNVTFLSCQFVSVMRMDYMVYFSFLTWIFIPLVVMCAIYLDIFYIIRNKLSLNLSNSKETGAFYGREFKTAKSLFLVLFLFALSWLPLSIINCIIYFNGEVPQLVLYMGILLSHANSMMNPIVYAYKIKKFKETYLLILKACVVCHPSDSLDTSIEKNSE
In short: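 Human A3-CHO membranes (in 50 mM Tris HCl, 10 mM MgCl2, 1 mM EDTA, pH 7.4) were preincubated for 10 min at 37 °C with 5 µM GTP, 0.5 mM Ro 20-1724 and 2.0 IU/mL adenosine deaminase. IB-MECA (100 nM) or antagonist was then added with 1 mM ATP and forskolin for 10 min. The reaction was stopped by 2 min boiling. cAMP was measured by [3H]cAMP competitive protein binding using beef adrenal binding protein, 150 min at 4 °C.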

[2] = biological target: Adenosine receptors; A2b & A3 (Homo sapiens) (UniProt P29275+P0DMS8); assay: Selectivity ratio (h2B/hA3); format: protein assay
Adenosine receptor A2b [3] = biological target: T2, Adenosine receptor A2b (Homo sapiens, UniProt P29275); assay: Displacement of [3H]DPCPX from human Adenosine A2B receptor expressed in HEK293 cells; range 235-347; format: cell-based
T2 sequence (P29275 whole entry): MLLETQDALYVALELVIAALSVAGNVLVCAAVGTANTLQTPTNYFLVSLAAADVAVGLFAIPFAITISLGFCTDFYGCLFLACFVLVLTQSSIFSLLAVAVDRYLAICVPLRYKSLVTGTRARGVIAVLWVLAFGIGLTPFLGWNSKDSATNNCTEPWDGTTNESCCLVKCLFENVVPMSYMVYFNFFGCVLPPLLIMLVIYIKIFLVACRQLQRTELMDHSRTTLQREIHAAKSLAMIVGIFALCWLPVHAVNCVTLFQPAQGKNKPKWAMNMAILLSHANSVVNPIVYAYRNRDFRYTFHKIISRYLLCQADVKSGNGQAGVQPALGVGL
In short: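 Competition binding on membranes of HEK-293 cells carrying recombinant human A2B receptor. Incubation 60 min at 25 °C in 50 mM Tris HCl pH 7.4 with 10 mM MgCl2, 1 mM EDTA, 0.1 mM benzamidine and 2 IU/mL adenosine deaminase. Radioligand 40 nM [3H]DPCPX, at least six to eight test concentrations. NECA defined nonspecific binding. Bound ligand separated on glass-fibre filters and counted; n = 3-6.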

[4] = biological target: Adenosine receptors; A1 & A3 (Homo sapiens) (UniProt P30542+P0DMS8); assay: Selectivity ratio (hA1/hA3); format: protein assay
Adenosine receptor A2a [5] = biological target: T3, Adenosine receptor A2a (Homo sapiens, UniProt P29274); assay: Displacement of [3H]SCH-58261 from human Adenosine A2A receptor expressed in HEK293 cells; range 112-177; format: cell-based
Adenosine receptor A1 [6] = biological target: T4, Adenosine receptor A1 (Homo sapiens, UniProt P30542); assay: Displacement of [3H]DPCPX from human Adenosine A1 receptor expressed in CHO cells; range 654-856; format: cell-based
T4 sequence (P30542 whole entry): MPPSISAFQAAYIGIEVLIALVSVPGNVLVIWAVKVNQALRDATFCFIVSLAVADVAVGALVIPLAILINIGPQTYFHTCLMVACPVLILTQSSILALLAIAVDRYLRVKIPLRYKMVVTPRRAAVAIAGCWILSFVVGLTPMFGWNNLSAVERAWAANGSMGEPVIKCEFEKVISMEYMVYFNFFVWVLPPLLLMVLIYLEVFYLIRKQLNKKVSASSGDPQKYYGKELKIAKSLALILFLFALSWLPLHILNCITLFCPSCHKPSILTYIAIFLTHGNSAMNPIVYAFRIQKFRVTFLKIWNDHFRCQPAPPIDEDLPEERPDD

Adenosine receptor A3 [7] = biological target: T1, Adenosine receptor A3; assay: Displacement of [3H]MRE3008-F20 from human Adenosine A3 receptor expressed in HEK cells; range 0.64-0.86; format: cell-based, HEK293
Adenosine receptor A2a [8] = biological target: T3, Adenosine receptor A2a; assay: Displacement of [3H]SCH-58261 from human Adenosine A2A receptor expressed in HEK293 cells; range 40-62; format: cell-based
Adenosine receptor A3 [9] = biological target: T1, Adenosine receptor A3; assay: Displacement of [3H]MRE3008-F20 from human Adenosine A3 receptor expressed in HEK cells; range 0.37-0.56; format: cell-based, HEK293
Adenosine receptor A1 [10] = biological target: T4, Adenosine receptor A1; assay: Displacement of [3H]DPCPX from human Adenosine A1 receptor expressed in CHO cells; range 290-418; format: cell-based
In short: (§1)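 Human recombinant A1 receptor in CHO cell membranes, resuspended in 50 mM Tris HCl pH 7.4. Displacement run 120 min at 25 °C with 1 nM [3H]DPCPX, 50 µg protein per assay, and at least six to eight test concentrations. Nonspecific binding defined with CHA. Bound and free separated on glass-fiber filters; filter radioactivity counted. n = 3-6.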

Adenosine receptor A2b [11] = biological target: T2, Adenosine receptor A2b; assay: Displacement of [3H]DPCPX from human Adenosine A2B receptor expressed in HEK293 cells; range 124-180; format: cell-based
In short: (§2)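 HEK-293 membranes expressing the human receptor were incubated 60 min at 25 °C. Six to eight test concentrations were used. Nonspecific binding was set with NECA. n = 3-6.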

Adenosine receptor A2b [12] = biological target: T2, Adenosine receptor A2b; assay: Displacement of [3H]DPCPX from human Adenosine A2B receptor expressed in HEK293 cells; range 40-69; format: cell-based
In short: (§3)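 Membranes from HEK-293 cells with human recombinant A2B receptor. Incubation 60 min at 25 °C in 50 mM Tris HCl, 10 mM MgCl2, 1 mM EDTA, 0.1 mM benzamidine, pH 7.4, with 2 IU/mL adenosine deaminase and 40 nM [3H]DPCPX. At least six to eight test concentrations. Nonspecific binding defined with NECA. n = 3-6.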

Adenosine receptor A1 [13] = biological target: T4, Adenosine receptor A1; assay: Displacement of [3H]DPCPX from human Adenosine A1 receptor expressed in CHO cells; range 738-961; format: cell-based; in short: as §1
Adenosine receptor A3 [14] = biological target: T1, Adenosine receptor A3; assay: Displacement of [3H]MRE3008-F20 from human Adenosine A3 receptor expressed in HEK cells; range 0.22-0.40; format: cell-based, HEK293
Adenosine receptor A2a [15] = biological target: T3, Adenosine receptor A2a; assay: Displacement of [3H]SCH-58,261 from human Adenosine A2A receptor expressed in HEK293 cells; range 543-820; format: cell-based
Adenosine receptor A1 [16] = biological target: T4, Adenosine receptor A1; assay: Displacement of [3H]DPCPX from human Adenosine A1 receptor expressed in CHO cells; range 237-384; format: cell-based
In short: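 Competition binding on membranes of CHO cells stably expressing human A1 receptor, resuspended in 50 mM Tris HCl pH 7.4. Incubation 120 min at 25 °C with 1 nM [3H]DPCPX, 50 µg protein per assay and at least six to eight test concentrations. CHA defined nonspecific binding. Bound ligand separated on glass-fibre filters and counted; n = 3-6.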

Adenosine receptor A2a [17] = biological target: T3, Adenosine receptor A2a; assay: Displacement of [3H]SCH-58261 from human Adenosine A2A receptor expressed in HEK293 cells; range 8-18; format: cell-based
Adenosine receptor A3 [18] = biological target: T1, Adenosine receptor A3; assay: Displacement of [3H]MRE3008-F20 from human Adenosine A3 receptor expressed in HEK cells; range 0.31-0.56; format: cell-based, HEK293
Adenosine receptor A2b [19] = biological target: T2, Adenosine receptor A2b; assay: Displacement of [3H]DPCPX from human Adenosine A2B receptor expressed in HEK293 cells; range 34-62; format: cell-based; in short: as §2
Adenosine receptor A2b [20] = biological target: T2, Adenosine receptor A2b; assay: Displacement of [3H]DPCPX from human Adenosine A2B receptor expressed in HEK293 cells; range 56-103; format: cell-based; in short: as §3
Adenosine receptor A3 [21] = biological target: T1, Adenosine receptor A3; assay: Displacement of [3H]MRE3008-F20 from human Adenosine A3 receptor expressed in HEK cells; range 0.24-0.48; format: cell-based, HEK293
Adenosine receptor A2a [22] = biological target: T3, Adenosine receptor A2a; assay: Displacement of [3H]SCH-58261 from human Adenosine A2A receptor expressed in HEK293 cells; range 123-162; format: cell-based
Adenosine receptor A1 [23] = biological target: T4, Adenosine receptor A1; assay: Displacement of [3H]DPCPX from human Adenosine A1 receptor expressed in CHO cells; range 265-400; format: cell-based; in short: as §1
Adenosine receptor A2a [24] = biological target: T3, Adenosine receptor A2a; assay: Displacement of [3H]SCH-58261 from human Adenosine A2A receptor expressed in HEK293 cells; range 78-114; format: cell-based
Adenosine receptor A1 [25] = biological target: T4, Adenosine receptor A1; assay: Displacement of [3H]DPCPX from human Adenosine A1 receptor expressed in CHO cells; range 184-333; format: cell-based
Adenosine receptor A3 [26] = biological target: T1, Adenosine receptor A3; assay: Displacement of [3H]MRE3008-F20 from human Adenosine A3 receptor expressed in HEK cells; range 0.53-0.68; format: cell-based, HEK293

T3 sequence (P29274 whole entry): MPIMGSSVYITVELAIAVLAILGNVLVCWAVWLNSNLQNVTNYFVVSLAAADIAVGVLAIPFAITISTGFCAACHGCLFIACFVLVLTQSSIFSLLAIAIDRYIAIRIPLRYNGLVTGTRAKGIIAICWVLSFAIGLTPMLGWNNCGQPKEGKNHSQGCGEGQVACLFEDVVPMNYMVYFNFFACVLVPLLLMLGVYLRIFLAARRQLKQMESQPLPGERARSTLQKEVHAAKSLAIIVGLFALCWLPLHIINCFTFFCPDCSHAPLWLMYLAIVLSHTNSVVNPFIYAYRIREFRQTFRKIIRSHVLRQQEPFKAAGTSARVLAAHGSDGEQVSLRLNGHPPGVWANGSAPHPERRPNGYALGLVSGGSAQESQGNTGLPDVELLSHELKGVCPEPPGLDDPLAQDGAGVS

Work on Cn1cc2c(nc(NC(=O)Nc3ccc(C(F)(F)F)cc3)n3nc(-c4ccco4)nc23)n1 yielded an IC50 (Adenosine receptor A3 [1]) of 6.6 nM, a Ratio [2] of 386 and a Ki (Adenosine receptor A2b [3]) of 286 nM. The Ratio [4] was 1010, the Ki (Adenosine receptor A2a [5]) was 140 nM and the Ki (Adenosine receptor A1 [6]) was 750 nM. For the same compound, the Ki (Adenosine receptor A3 [7]) was 0.74 nM.

For CCCn1cc2c(nc(NC(=O)Nc3ccc(Br)cc3)n3nc(-c4ccco4)nc23)n1, the Ki (Adenosine receptor A2a [8]) was 50 nM, the Ratio [2] was 333 and the Ki (Adenosine receptor A3 [9]) was 0.45 nM. For the same compound, the Ki (Adenosine receptor A1 [10]) was 350 nM, the Ratio [4] was 778 and the Ki (Adenosine receptor A2b [11]) was 150 nM.

With CCCn1cc2c(nc(NC(=O)Nc3ccc4c(c3)OCO4)n3nc(-c4ccco4)nc23)n1 the Ki (Adenosine receptor A2b [12]) was 53 nM, the Ki (Adenosine receptor A1 [13]) was 842 nM and the Ratio [2] was 177. For the same compound, the Ratio [4] was 2810, the Ki (Adenosine receptor A3 [14]) was 0.3 nM and the Ki (Adenosine receptor A2a [15]) was 667 nM.

CCCn1cc2c(nc(NC(=O)Nc3ccc(C)cc3)n3nc(-c4ccco4)nc23)n1 was tested, and the Ki (Adenosine receptor A1 [16]) was 302 nM, the Ki (Adenosine receptor A2a [17]) was 12 nM and the Ratio [2] was 115. The Ratio [4] was 755, the Ki (Adenosine receptor A3 [18]) was 0.4 nM and the Ki (Adenosine receptor A2b [19]) was 46 nM.

In the case of CCCn1cc2c(nc(NC(=O)Nc3ccc(Cl)cc3)n3nc(-c4ccco4)nc23)n1, the Ki (Adenosine receptor A2b [20]) is reported as 76 nM, the Ki (Adenosine receptor A3 [21]) is reported as 0.34 nM and the Ratio [2] is reported as 224. For the same compound, the Ki (Adenosine receptor A2a [22]) was 140 nM, the Ratio [4] was 956 and the Ki (Adenosine receptor A1 [23]) was 325 nM.

CCCCn1cc2c(nc(NC(=O)Nc3cccc(OC)c3)n3nc(-c4ccco4)nc23)n1 gave a Ki (Adenosine receptor A2a [24]) of 95 nM, a Ki (Adenosine receptor A1 [25]) of 248 nM and a Ratio [2] of 250. The Ki (Adenosine receptor A3 [26]) was 0.6 nM, the Ratio [4] was 413 and the Ki (Adenosine receptor A2b [11]) was 150 nM.
